From ChEMBL document CHEMBL1148481, “Linker length modulates DNA cross-linking reactivity and cytotoxic potency of C8/C8' ether-linked C2-exo-unsaturated pyrrolo[2,1-c][1,4]benzodiazepine (PBD) dimers” (J Med Chem, 2004)

What was measured:
Nucleic Acid [1] = test: Thermal stabilization of duplex form of calf thymus DNA after incubation for 4 hours; format: functional; settings: Bos taurus
Procedure, shortened: (§1)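 UV melting of calf thymus DNA (100 μM phosphate, 50 μM bp) with ligand at 20 μM (ligand:DNA 1:5) in pH 7.00 buffer (10 mM sodium phosphate, 1 mM EDTA), ≤0.6% v/v MeOH with correction. Samples were preincubated at 37 °C for the stated time, heated at 1 °C/min over 45–98 °C and monitored at 260 nm. ΔTm is the midpoint shift versus free DNA, from at least three determinations.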

Nucleic Acid [2] = test: Thermal stabilization of duplex form of calf thymus DNA after incubation for 0 hours; format: functional; settings: Bos taurus; procedure, shortened: as §1
Nucleic Acid [3] = test: Thermal stabilization of duplex form of calf thymus DNA after incubation for 18 hours; format: functional; settings: Bos taurus; procedure, shortened: as §1
Nucleic Acid [4] = test: Compound dose required to induce 50 percent cross linking in naked plasmid pBR322 DNA following incubation with agent for 2 hours at 37 degree C; format: functional
Procedure, shortened: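 Denatured at 90 °C for 2.5 min in 30% DMSO and run on 0.8% agarose, 40 V, 14–16 h. Autoradiography and laser densitometry of double- vs single-stranded bands gave dose–response curves; mean of ≥3 experiments.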

K562 [5] = test: Inhibitory concentration against human K562 leukemia cells following incubation for 1 hour; format: functional, cell-based; settings: K562, 1 h
Procedure, shortened: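 K562 cells in RPMI 1640 with 10% FCS and 2 mM glutamine were exposed to drug for 1 h at 37 °C in the dark, then washed. They were plated at 10⁴ cells/well (8 wells per sample) and grown 4 days. MTT was added for 5 h, formazan dissolved in DMSO, and OD read at 550 nm. IC50 is the dose reducing OD to 50% of control.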

[6] = Compound was tested for inhibition of restriction endonuclease BamH1 enzyme at a concentration of 25 uM;Inhibited
Procedure, shortened: (§2)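 BamHI protection assay: a 512-bp PvuII plasmid fragment with a single BamHI site (500 ng) was incubated with the PBD (methanol stock 10 mM) for 16 h at 37 °C. It was then digested with BamHI (10 units) for 1 h at 37 °C. Cut and uncut DNA were resolved on a 1% agarose TBE gel, stained with ethidium bromide, and the cut fraction was quantified versus dose.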

NCI-H460 = test: Compound was tested for 50% growth inhibition against human non-small cell lung cancer NCI-H460 cell line; format: functional
BT-549 = test: Compound was tested for 50% growth inhibition against human breast cancer BT-549 cell line; format: functional
MOLT-4 = test: Compound was tested for 50% growth inhibition against human leukemia MOLT-4 cell line; format: functional
HCT-116 = test: Compound was tested for 50% growth inhibition against human colon cancer HCT116 cell line; format: functional
KM12 = test: Compound was tested for 50% growth inhibition against human colon cancer KM12 cell line; format: functional
PC-3 = test: Compound was tested for 50% growth inhibition against human prostate cancer PC-3 cell line; format: functional
SF-295 = test: Compound was tested for 50% growth inhibition against human CNS cancer SF-295 cell line; format: functional
MDA-MB-231 = test: Compound was tested for 50% growth inhibition against human breast cancer MDA-MB-231/ATCC cell line; format: functional
OVCAR-8 = test: Compound was tested for 50% growth inhibition against human ovarian cancer OVCAR-8 cell line; format: functional
HOP-62 = test: Compound was tested for 50% growth inhibition against human non-small cell lung cancer HOP-62 cell line; format: functional
T47D = test: Compound was tested for 50% growth inhibition against human breast cancer T-47D cell line; format: functional
HCC 2998 = test: Compound was tested for 50% growth inhibition against human colon cancer HCC2998 cell line; format: functional
MCF7 = test: Compound was tested for 50% growth inhibition against human breast cancer MCF-7 cell line; format: functional
MDA-N = test: Compound was tested for 50% growth inhibition against human breast cancer MDA-N cell line; format: functional
NCI-H226 = test: Compound was tested for 50% growth inhibition against human non-small cell lung cancer NCI-H226 cell line; format: functional
ACHN = test: Compound was tested for 50% growth inhibition against human renal cancer ACHN cell line; format: functional
SR = test: Compound was tested for 50% growth inhibition against human leukemia SR cell line; format: functional
OVCAR-5 = test: Compound was tested for 50% growth inhibition against human ovarian cancer OVCAR-5 cell line; format: functional
HCT-15 = test: Compound was tested for 50% growth inhibition against human colon cancer HCT-15 cell line; format: functional
NCI/ADR-RES = test: Compound was tested for 50% growth inhibition against human breast cancer NCI/ADR-RES cell line; format: functional
CCRF-CEM = test: Compound was tested for 50% growth inhibition against human leukemia CCRF-CEM cell line; format: functional
K562 [7] = test: Dose required to induce 50 percent decrease in tail moment of the DNA of K562 cells following a 1 hour treatment; format: functional, Homo sapiens
Procedure, shortened: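 Alkaline Comet assay in K562 cells after 1 h drug exposure, done on ice in subdued light. Cells were irradiated (10 Gy), embedded in agarose, lysed 1 h at pH 10.5, held in alkali 45 min and electrophoresed 25 min at pH 12.5. Slides were propidium iodide stained; 25 cells per duplicate slide. Value is the dose giving 50% decrease in tail moment relative to irradiated controls.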

SK-MEL-28 = test: Compound was tested for 50% growth inhibition against human melanoma SK-MEL-28 cell line; format: functional
HL-60 = test: Compound was tested for 50% growth inhibition against human leukemia […] cell line; format: functional
SW-620 = test: Compound was tested for 50% growth inhibition against human colon cancer SW 620 cell line; format: functional
A549 = test: Compound was tested for 50% growth inhibition against human non-small cell lung cancer A549/ATCC cell line; format: functional
UACC-257 = test: Compound was tested for 50% growth inhibition against human melanoma UACC-257 cell line; format: functional
LOX IMVI = test: Compound was tested for 50% growth inhibition against human melanoma LOXIMVI cell line; format: functional
TK-10 = test: Compound was tested for 50% growth inhibition against human renal cancer TK-10 cell line; format: functional
786-0 = test: Compound was tested for 50% growth inhibition against human renal cancer 786-0 cell line; format: functional
HT-29 = test: Compound was tested for 50% growth inhibition against human colon cancer HT-29 cell line; format: functional
SN12C = test: Compound was tested for 50% growth inhibition against human renal cancer […] cell line; format: functional
Hs-578T = test: Compound was tested for 50% growth inhibition against human breast cancer HS 578T cell line; format: functional
Malme-3M = test: Compound was tested for 50% growth inhibition against human melanoma MALME-3M cell line; format: functional
IGROV-1 = test: Compound was tested for 50% growth inhibition against human ovarian cancer IGROVI cell line; format: functional
EKVX = test: Compound was tested for 50% growth inhibition against human non-small cell lung cancer EKVX cell line; format: functional
M14 = test: Compound was tested for 50% growth inhibition against human melanoma M14 cell line; format: functional
COLO 205 = test: Compound was tested for 50% growth inhibition against human colon cancer COLO 205 cell line; format: functional
OVCAR-3 = test: Compound was tested for 50% growth inhibition against human ovarian cancer OVCAR-3 cell line; format: functional
RPMI-8226 = test: Compound was tested for 50% growth inhibition against human leukemia RPMI-8226 cell line; format: functional
SNB-19 = test: Compound was tested for 50% growth inhibition against human CNS cancer SNB-19 cell line; format: functional
[8] = Compound was tested for inhibition of restriction endonuclease BamH1 enzyme at a concentration of 10 uM;Inhibited; procedure, shortened: as §2
SK-MEL-5 = test: Compound was tested for 50% growth inhibition against human melanoma SK-MEL-5 cell line; format: functional
NCI-H23 = test: Compound was tested for 50% growth inhibition against human non-small cell lung cancer NCI-H23 cell line; format: functional
SF-539 = test: Compound was tested for 50% growth inhibition against human CNS cancer SF-539 cell line; format: functional
NCI-H322M = test: Compound was tested for 50% growth inhibition against human non-small cell lung cancer NCI-H322M cell line; format: functional
CAKI-1 = test: Compound was tested for 50% growth inhibition against human renal cancer CAKI-1 cell line; format: functional
UO-31 = test: Compound was tested for 50% growth inhibition against human renal cancer UO-31 cell line; format: functional
A498 = test: Compound was tested for 50% growth inhibition against human renal cancer A498 cell line; format: functional
SF-268 = test: Compound was tested for 50% growth inhibition against human CNS cancer SF-268 cell line; format: functional
DU-145 = test: Compound was tested for 50% growth inhibition against human prostate cancer DU-145 cell line; format: functional
U-251 = test: Compound was tested for 50% growth inhibition against human CNS cancer U251 cell line; format: functional
HOP-92 = test: Compound was tested for 50% growth inhibition against human non-small cell lung cancer […] cell line; format: functional
SK-OV-3 = test: Compound was tested for 50% growth inhibition against human ovarian cancer SK-OV-3 cell line; format: functional

C/C=C1\C[C@H]2C=Nc3cc(O)c(OC)cc3C(=O)N2C1
ΔTm (Nucleic Acid [1]): 2.4 °C
ΔTm (Nucleic Acid [2]): 1 °C
ΔTm (Nucleic Acid [3]): 2.6 °C

COc1cc2c(cc1OCCCOc1cc3c(cc1OC)C(=O)N1CCC[C@H]1C=N3)N=C[C@@H]1CCCN1C2=O [DSB-120]
C50 (Nucleic Acid [4]): 0.055 µM
ΔTm (Nucleic Acid [1]): 13.1 °C
ΔTm (Nucleic Acid [2]): 10.2 °C
IC50 (K562 [5]): 200 nM
ΔTm (Nucleic Acid [3]): 15.1 °C
Activity [6]: Inhibited

C=C1C[C@H]2C=Nc3cc(OCCCCCOc4cc5c(cc4OC)C(=O)N4CC(=C)C[C@H]4C=N5)c(OC)cc3C(=O)N2C1
GI50 (NCI-H460): 0.0955 nM
GI50 (BT-549): 0.162 nM
GI50 (MOLT-4): 0.012 nM
GI50 (HCT-116): 0.174 nM
GI50 (KM12): 0.245 nM
GI50 (PC-3): 0.617 nM
GI50 (SF-295): 0.038 nM
GI50 (MDA-MB-231): 0.371 nM
GI50 (OVCAR-8): 0.195 nM
GI50 (HOP-62): 0.117 nM
GI50 (T47D): 0.0199 nM
C50 (Nucleic Acid [4]): 0.004 µM
GI50 (HCC 2998): 0.186 nM
GI50 (MCF7): 0.0933 nM
GI50 (MDA-N): 0.209 nM
GI50 (NCI-H226): 0.162 nM
GI50 (ACHN): 0.0251 nM
GI50 (SR): < 0.001 nM
GI50 (OVCAR-5): 0.309 nM
GI50 (HCT-15): 1.74 nM
GI50 (NCI/ADR-RES): 7.94 nM
GI50 (CCRF-CEM): 0.00646 nM
C50 (K562 [7]): 0.009 µM
ΔTm (Nucleic Acid [1]): 25.5 °C
GI50 (SK-MEL-28): 0.219 nM
GI50 (HL-60): 0.0148 nM
GI50 (SW-620): 0.288 nM
GI50 (A549): 0.123 nM
GI50 (UACC-257): 0.525 nM
GI50 (LOX IMVI): 0.0549 nM
GI50 (TK-10): 0.295 nM
GI50 (786-0): 0.0977 nM
GI50 (HT-29): 0.224 nM
GI50 (SN12C): 0.0269 nM
GI50 (Hs-578T): 0.302 nM
GI50 (Malme-3M): 0.162 nM
GI50 (IGROV-1): 0.0049 nM
GI50 (EKVX): 1.58 nM
GI50 (M14): 0.141 nM
GI50 (COLO 205): 0.166 nM
GI50 (OVCAR-3): 0.2 nM
GI50 (RPMI-8226): 0.186 nM
GI50 (SNB-19): 0.105 nM
ΔTm (Nucleic Acid [2]): 24.9 °C
IC50 (K562 [5]): < 1 nM
Activity [8]: Inhibited
GI50 (SK-MEL-5): 0.245 nM
GI50 (NCI-H23): 0.0832 nM
GI50 (SF-539): 0.0363 nM
GI50 (NCI-H322M): 0.468 nM
GI50 (CAKI-1): 0.178 nM
ΔTm (Nucleic Acid [3]): 25.8 °C
GI50 (UO-31): 0.251 nM
GI50 (A498): 0.224 nM
GI50 (SF-268): 0.0501 nM
GI50 (DU-145): 0.049 nM
GI50 (U-251): 0.0427 nM
GI50 (HOP-92): 0.112 nM
GI50 (SK-OV-3): 0.162 nM
